In all, about 330,000 compounds went through this assay and about 1,100 (0.33%) were called active. What follows is part of a selection rich in actives, with near analogues and random picks from the rest. A number with no mark means an inactive call.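 How the source made its calls: active means at 10 µM dose, activation of 40% or more, normalized to positive control; inactive means the rest.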
assay: PERK-eIF2a-CHOP pathway stimulators – cell-based, CHO-CHOP luciferase reporter, luminescence, uHTS, primary screen (AID 449763); conditions: UPR activation, at 10 µM, hits give high values, percent of tunicamycin response over DMSO baseline;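 further: 100% = tunicamycin at 10 µg/mL and 0% = DMSO alone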
In short: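 measured by = luciferase luminescence | assay system = CHO-CHOP cells, stable luciferase reporter of PERK-eIF2a-CHOP signalling | amount = 500 reporter cells seeded per well | timing = 6 h compound exposure at 37 °C after overnight seeding | controls = positive tunicamycin 10 µg/mL, negative DMSO alone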

Row | Structure (SMILES) | activation
1 | O=C(O)C1C2C=CC(C2)C1C(=O)NCc1ccccc1 (configuration not stated) | -1.58%
2 | CC1CCCC(NC(=O)c2cccc(N3CCCC3=O)c2)C1C (configuration not stated) | 3.2%
3 | O=C(NCc1ccco1)c1sc2cccc(F)c2c1Cl | 2.12%
4 | O=C(Nc1c2c(nn1-c1ccccc1)CS(=O)(=O)C2)C1CCCC1 | -0.808%
5 | O=C(Nc1ccc(N2CCN(C(=O)c3ccccc3)CC2)c(Cl)c1)c1cccnc1 | 0.424%
6 | O=C(CSc1ccccc1)Nc1ccc(C(=O)Nc2cccc(O)c2)cc1 | 2.1%
7 | CCCc1cc(=S)n2c([nH]c3ccccc32)c1C#N | 54.1% (active)
8 | O=C(O)c1cccc(NC(=O)c2cc(-c3cccc(Cl)c3)nc3ccccc23)c1 | 2.21%
9 | COc1ccc(C2=NN(C(=O)c3ccccc3C(=O)O)C(c3ccccc3O)C2)cc1 (configuration not stated) | 4.22%
10 | Cc1onc(C(=O)NN)c1-c1csc(COc2ccccc2)n1 | -0.475%
11 | COc1ccccc1N=Cc1c(O)c2ccccc2oc1=O | 130% (active)
12 | O=C(N/N=C/c1cc2c(cc1Br)OCO2)C1COc2ccccc2O1 (configuration not stated) | 8.62%
13 | COc1ccc(CN2CN(C(C)C)CSC2=S)cc1 | 0.456%
14 | CN(C)CCCn1c(SCc2ccc(Cl)cc2)nnc1-c1ccncc1 | 139% (active)
15 | CS(=O)(=O)N(Cc1ccccc1)c1ccc(C(=O)NN=C2CCCCCC2)cc1 | 43.7% (active)
16 | COc1cccc(-n2c(SCC(=O)NC3CCCCC3)nc3n[nH]c(C)c3c2=N)c1 | -0.882%
17 | COc1ccc(CCNC(=O)CCc2ccccc2O)cc1OC | -0.118%
18 | Cc1cccc(Nc2nc3c(S(=O)(=O)c4ccccc4)nnn3c3ccccc23)c1C | 145% (active)
19 | C=C(C)CNC(=S)Nc1ccc(S(=O)(=O)Nc2cnc3ccccc3n2)cc1 | -2.1%

Row | Structure (SMILES) | activation
20 | Cc1cccc(CS(=O)(=O)c2ncc(Cl)c(C(=O)Nc3ccc(F)cc3)n2)c1 | 278% (active)
21 | Cc1cccc(C)c1NC(=O)C(c1ccccc1)N1CC(=O)Nc2ccccc21 (configuration not stated) | -0.493%
22 | O=C(/C=C/Sc1ncn[nH]1)c1ccc(Cl)cc1 | -3.23%
23 | CCOCCCn1c(NN)nc2ccccc2c1=O | 1.17%
24 | CC(C(=O)O)n1cnc2sc3c(c2c1=O)CCCC3 (configuration not stated) | -0.91%
25 | O=C(O)c1ccc(N/N=C/c2ccc3ncccc3c2)cc1 | -10.5%
26 | Cn1nccc1NC(=O)Nc1ccc(OC(F)(F)F)cc1 | 0.489%
27 | Cc1ccsc1C(=O)OCC(=O)c1cc(C)n(CC2CCCO2)c1C (configuration not stated) | -8.43%
28 | CCN(Cc1ccccc1)C(=O)CCS(=O)(=O)c1ccc2c(c1)oc(=O)n2C | -2.75%
29 | O=C1CC(c2ccccc2)CC(O)=C1C=NCCN1CCOCC1 (configuration not stated) | -2.31%
30 | c1ccc2c(NCC3CCCO3)nc(-c3ccncc3)nc2c1 (configuration not stated) | -0.369%
31 | Cc1ccc(-c2ccc(/C=C(\C#N)C(N)=S)o2)c([N+](=O)[O-])c1 | 3.33%
32 | CCCCOc1ccc(C(=O)N/C(=C/C=C/c2ccccc2)C(=O)N2CCOCC2)cc1 | 5.27%
33 | COC(=O)C1CCN(C(=O)COC(=O)c2cc(S(=O)(=O)N3CCOCC3)ccc2C)CC1 | 0.025%
34 | COCCN(Cc1cc2cc3c(cc2nc1Cl)OCO3)C(=O)c1cccc(C)c1 | 2.77%
35 | O=C(Nc1ccc(OC(F)(F)F)cc1)c1ccc2c(c1)no[n+]2[O-] | 61% (active)
36 | COc1ccc(C(C[N+](=O)[O-])n2nc(C)cc2C)cc1 (configuration not stated) | 59.5% (active)
37 | Cc1ccc(CS(=O)(=O)c2ncc(Cl)c(C(=O)Nc3nnc(C)s3)n2)cc1 | 26.4%
38 | Nc1ccccc1SC(C[N+](=O)[O-])c1ccccc1 (configuration not stated) | 181% (active)

Row | Structure (SMILES) | activation
39 | COc1ccc(CCNC(=S)N2CCN(S(=O)(=O)c3ccc(Cl)cc3)CC2)cc1 | 1.93%
40 | CCCCOc1ccc(N(CC(=O)NCC2CCCO2)C(=O)CCC(=O)Nc2cc(C)ccn2)cc1 (configuration not stated) | -1.23%
41 | Cc1occc1C(=O)NC1CCCN(Cc2ccc(CC(C)C)cc2)C1 (configuration not stated) | 1.93%
42 | CCN(c1ccc(NC(=O)COC(=O)CCc2nc3ccccc3n2-c2ccccc2)cc1)C(C)C | -1.22%
43 | O=S(=O)(Nc1nccs1)c1ccc2c(c1)OCCO2 | -1.47%
44 | COc1ccc(NC(=O)C2=C(C)NC(=O)NC2c2ccccc2[N+](=O)[O-])cc1 (configuration not stated) | -2.61%
45 | NS(=O)(=O)c1ccc(CCNS(=O)(=O)c2cccc3cccnc23)cc1 | 0.112%
46 | CC[C@H](C)C(=O)N[C@H]1CCCN1C(=O)/C=C/c1ccccc1 | -0.778%
47 | O=C(NNS(=O)(=O)c1ccccc1)c1cnn(-c2ccc(Cl)cc2)c1C(F)(F)F | 2.88%
48 | CCn1c(SCc2ccccc2)nc2cc(OC)c(OC)cc2c1=O | -0.179%
49 | Cc1ccc(S(=O)Cc2ccc(C(=O)N3CCN(C4CCCCC4)CC3)o2)cc1 (configuration not stated) | -0.502%
50 | COC(=O)c1ccc(C(=O)OC)c(NC(=S)N2CCN(c3cc(Cl)ccc3C)CC2)c1 | 1.94%
51 | Fc1ccc2nc(-c3ccccc3)nc(SCc3nnc(-c4ccccc4)o3)c2c1 | 0.865%
52 | COc1ccc(NC2CC(=O)N(C)C2=O)cc1 (configuration not stated) | -2.21%
53 | O=C1C=C(c2cccc(Cl)c2)C[C@@H](c2ccc(F)cc2)C1 | -0.428%
54 | O=C(/C=C/c1ccc([N+](=O)[O-])o1)NNC(=O)c1ccc(F)cc1 | 129% (active)
55 | Cc1ccc(C(C[N+](=O)[O-])c2c(C)cc3ccccn23)cc1 (configuration not stated) | -0.989%
56 | C=CCNc1cnn(-c2ccc(C)cc2)c(=O)c1Cl | 0.179%
57 | C1=C(N2CCOCC2)/C(=C/c2nc3ccccc3[nH]2)CC1 | -3.2%

— PubChem BioAssay AID449763 (Sanford-Burnham Center for Chemical Genomics, 2010)
